The subject of one data set is A549. The experiment in a line: Antiproliferative activity against human A549 cells assessed as reduction in cell viability incubated for 72 hrs by CCK8 assay. The class given is functional, cell-based. Conditions: A549, 72 h. In general terms: Tetrazolium assays rely on reduction of a dye to a coloured formazan, in cell work by metabolically active cells.
The target of data set [1] is T1, DNA topoisomerase 1 (Escherichia coli (strain K12)) (UniProt P06612).
T1 sequence (whole entry): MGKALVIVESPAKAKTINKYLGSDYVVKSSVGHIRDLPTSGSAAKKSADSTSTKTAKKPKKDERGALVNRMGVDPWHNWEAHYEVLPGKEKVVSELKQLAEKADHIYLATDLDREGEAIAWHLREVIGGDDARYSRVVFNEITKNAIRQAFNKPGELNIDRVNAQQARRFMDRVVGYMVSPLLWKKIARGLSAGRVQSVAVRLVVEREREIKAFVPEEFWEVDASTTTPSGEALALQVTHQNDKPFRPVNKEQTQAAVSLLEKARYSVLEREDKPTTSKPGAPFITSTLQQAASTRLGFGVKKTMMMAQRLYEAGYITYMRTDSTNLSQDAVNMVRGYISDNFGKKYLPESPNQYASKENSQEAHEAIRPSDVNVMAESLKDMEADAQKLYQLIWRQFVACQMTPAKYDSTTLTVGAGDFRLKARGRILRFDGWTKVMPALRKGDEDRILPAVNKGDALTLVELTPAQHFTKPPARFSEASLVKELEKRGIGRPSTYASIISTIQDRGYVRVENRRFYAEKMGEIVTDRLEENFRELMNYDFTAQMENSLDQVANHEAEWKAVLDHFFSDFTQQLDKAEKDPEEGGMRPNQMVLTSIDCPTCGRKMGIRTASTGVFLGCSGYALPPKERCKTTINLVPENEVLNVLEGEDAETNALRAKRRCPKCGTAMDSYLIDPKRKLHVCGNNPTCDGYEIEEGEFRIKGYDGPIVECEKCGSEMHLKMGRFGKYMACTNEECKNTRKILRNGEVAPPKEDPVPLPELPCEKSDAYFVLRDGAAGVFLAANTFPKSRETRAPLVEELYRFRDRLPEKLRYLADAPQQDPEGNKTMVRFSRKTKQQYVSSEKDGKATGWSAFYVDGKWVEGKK
The experiment in a line: Inhibition of Escherichia coli Top1 assessed as decrease in relaxation of supercoiled pBR322 plasmid DNA at 100 uM using supercoiled pBR322 plasmid DNA as substrate incubated for 15 mins by agarose gel electrophoresis analysis.

Data set [2] addresses DNA topoisomerase 2-alpha (Homo sapiens) (UniProt P11388). As to the kind of experiment: Inhibition of human Top2alpha assessed as decrease in relaxation of supercoiled pBR322 plasmid DNA at 100 uM using supercoiled pBR322 plasmid DNA as substrate incubated for 30 mins by agarose gel electrophoresis analysis.
The target of the next data set is Tubulin (Sus scrofa) (UniProt P02554+P02550). The experiment in a line: (§1) Inhibition of porcine brain tubulin polymerization measured at 1 min interval over 20 mins by absorbance based assay.
The target in another data set is Tubulin (Sus scrofa, UniProt P02554+P02550). The description is as §1.
The next data set addresses Tubulin (Homo sapiens) (UniProt P68371+Q9H4B7+P0DPH7+P68366+Q13509+Q71U36+P04350+Q3ZCM7+P07437+P68363+Q9BQE3+Q6PEY2+Q13885+Q9BVA1+Q9BUF5). The experiment in a line: Inhibition of tubulin polymerization in human HCT116 cells assessed as disruption of microtubule by measuring clustered microtubule arrangement in cytosol around the nucleus at 0.4 to 10 uM incubated for 12 hrs by immunofluorescence based analysis. It is filed as cell-based. Put shortly: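 HCT116 cells were exposed to several concentrations for 12 h, with paclitaxel as the control. Nuclei were stained with DAPI and microtubules with mouse anti-α-tubulin. Microtubule organization was imaged by laser confocal microscopy.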

Data set [3] has as its system HCT-116. The experiment in a line: Induction of apoptosis in human HCT116 cells at 0.04 uM incubated for 24 hrs by annexin V-FITC and propidium iodide staining based flow cytometry (reference value: 0.86 %). It is filed as functional.
Data set [4] has as its system HCT-116. As to the kind of experiment: Induction of apoptosis in human HCT116 cells at 1 uM incubated for 24 hrs by annexin V-FITC and propidium iodide staining based flow cytometry (reference value: 0.86 %). It is filed as functional. Background: Flow cytometry measures light scatter and fluorescence of single cells or particles in a stream.
In data set [5] the test system is HCT-116. As to the kind of experiment: Cell cycle arrest in human HCT116 cells assessed as accumulation in G2 phase at 12 nM incubated for 24 hrs by propidium iodide staining based flow cytometry (reference value: 12.52 %). It is filed as functional.
The subject of data set [6] is HCT-116. As to the kind of experiment: Cell cycle arrest in human HCT116 cells assessed as accumulation in S phase at 36 nM incubated for 24 hrs by propidium iodide staining based flow cytometry (reference value: 42.31 %). The class given is functional.
A short description of data set [7]: Toxicity in mouse xenografted with human HCT116 cells assessed as reduction in body weight at 4 mg/kg, ip bid for 21 days administration starting from 10 days after tumor cell implantation measured every 2 or 4 days till the end of the treatment period. Conditions: in vivo. It is filed as organism-based. Put shortly: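 Nude mice bearing HCT116 xenografts were given intraperitoneal doses on 21 consecutive days, with n = 6 per group including an untreated control group. Body weight was recorded to assess toxicity. Data are mean ± SEM, compared with the control group by Student's t test.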

The nature of data set [8]: Aqueous solubility of compound at pH 7.4. The class given is physicochemical.
Data set [9] concerns the target NAD-dependent protein deacetylase sirtuin-1 (Homo sapiens) (UniProt Q96EB6). As to the kind of experiment: Inhibition of N-terminal His tagged recombinant human SIRT1 (193 to end residues) expressed in baculovirus infected Sf9 cells using HDAC substrate 1 as substrate at 5 uM incubated for 30 mins by fluorescence based analysis relative to control.
For data set [10], the target named is Protein mono-ADP-ribosyltransferase PARP15 (Homo sapiens) (UniProt Q460N3). The experiment in a line: Inhibition of PARP15 (unknown origin) using biotin-NAD+, NAD+ and sIDNA as substrate at 5 uM incubated for 1 hr by ELISA relative to control.
Data set [11] addresses Protein arginine N-methyltransferase 1 (Homo sapiens) (UniProt Q99873). The experiment in a line: Inhibition of PRMT1 (unknown origin) using plate-coated histone as substrate at 5 uM incubated for 90 mins in presence of 0.5 uM SAM by AlphaScreen assay relative to control.
For data set [12], the target named is Histone-lysine N-methyltransferase EZH2 (Homo sapiens) (UniProt Q15910). As to the kind of experiment: Inhibition of EZH2 (unknown origin) using plate-coated histone as substrate at 5 uM incubated for 90 mins in presence of 5 uM SAM by AlphaScreen assay relative to control. In general terms: Alpha assays give light when donor and acceptor beads are brought close together.

Data set [13] deals with Matrix metalloproteinase-9 (Homo sapiens) (UniProt P14780). As to the kind of experiment: Inhibition of MMP9 (unknown origin) using Mca-PLGLDpaAR as substrate at 5 uM preincubated with enzyme for 2 hrs followed by incubation with substrate for 15 mins by fluorescence based analysis relative to control.
For data set [14], the system named is Tyrosine-protein kinase ABL1 (Homo sapiens), P00519 [T315I]. The experiment in a line: Inhibition of Abl T315I mutant (unknown origin) using Abltide as substrate at 5 uM incubated for 40 mins in presence of 10 uM ATP by kiase-Glo luminescence assay relative to control.
The target in data set [15] is Focal adhesion kinase 1 (Homo sapiens) (UniProt Q05397). As to the kind of experiment: Inhibition of FAK (unknown origin) using poly (Glu, Tyr) as substrate at 5 uM incubated for 40 mins in presence of 10 uM ATP by kiase-Glo luminescence assay relative to control.

The results in this text go back to ChEMBL document CHEMBL4376872, “Scaffold Hopping of Natural Product Evodiamine: Discovery of a Novel Antitumor Scaffold with Excellent Potency against Colon Cancer” (J Med Chem, 2020).

pIC50: −log10 of the molar value. ≈ marks a conversion by molar mass, not a printed value. Calls of active or inactive are those of the source. The calls are words filed in the database; no cut-off is given here.

Focal adhesion kinase 1 (Homo sapiens), sequence (Q05397 2-1052 limits assumed): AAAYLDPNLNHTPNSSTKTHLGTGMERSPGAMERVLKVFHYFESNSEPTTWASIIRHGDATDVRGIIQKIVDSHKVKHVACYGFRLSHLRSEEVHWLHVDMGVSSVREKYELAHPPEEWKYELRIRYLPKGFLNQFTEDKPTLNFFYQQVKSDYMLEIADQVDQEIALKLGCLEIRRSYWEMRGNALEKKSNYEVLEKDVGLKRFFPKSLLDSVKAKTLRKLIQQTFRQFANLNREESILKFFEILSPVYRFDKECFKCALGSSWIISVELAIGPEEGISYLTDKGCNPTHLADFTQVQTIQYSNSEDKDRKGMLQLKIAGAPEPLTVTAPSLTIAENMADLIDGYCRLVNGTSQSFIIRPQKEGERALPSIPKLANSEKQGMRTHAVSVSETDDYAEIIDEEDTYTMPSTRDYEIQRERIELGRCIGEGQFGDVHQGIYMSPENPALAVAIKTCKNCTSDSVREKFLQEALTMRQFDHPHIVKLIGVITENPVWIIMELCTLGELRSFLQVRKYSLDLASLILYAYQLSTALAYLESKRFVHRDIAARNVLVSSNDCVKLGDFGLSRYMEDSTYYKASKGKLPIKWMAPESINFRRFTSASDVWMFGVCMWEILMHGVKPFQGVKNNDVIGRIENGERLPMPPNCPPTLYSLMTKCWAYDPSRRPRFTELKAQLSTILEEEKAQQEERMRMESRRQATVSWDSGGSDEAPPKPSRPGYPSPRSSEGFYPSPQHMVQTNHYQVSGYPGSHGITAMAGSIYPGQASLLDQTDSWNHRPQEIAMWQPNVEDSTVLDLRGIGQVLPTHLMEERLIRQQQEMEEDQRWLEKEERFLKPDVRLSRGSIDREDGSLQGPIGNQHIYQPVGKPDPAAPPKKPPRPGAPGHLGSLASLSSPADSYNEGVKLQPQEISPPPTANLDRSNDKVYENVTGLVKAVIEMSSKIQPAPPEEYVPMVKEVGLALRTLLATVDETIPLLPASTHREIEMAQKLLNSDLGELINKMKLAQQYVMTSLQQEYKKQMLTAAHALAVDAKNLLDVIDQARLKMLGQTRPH
Tubulin (Sus scrofa), sequence (P02550 whole entry, looked up): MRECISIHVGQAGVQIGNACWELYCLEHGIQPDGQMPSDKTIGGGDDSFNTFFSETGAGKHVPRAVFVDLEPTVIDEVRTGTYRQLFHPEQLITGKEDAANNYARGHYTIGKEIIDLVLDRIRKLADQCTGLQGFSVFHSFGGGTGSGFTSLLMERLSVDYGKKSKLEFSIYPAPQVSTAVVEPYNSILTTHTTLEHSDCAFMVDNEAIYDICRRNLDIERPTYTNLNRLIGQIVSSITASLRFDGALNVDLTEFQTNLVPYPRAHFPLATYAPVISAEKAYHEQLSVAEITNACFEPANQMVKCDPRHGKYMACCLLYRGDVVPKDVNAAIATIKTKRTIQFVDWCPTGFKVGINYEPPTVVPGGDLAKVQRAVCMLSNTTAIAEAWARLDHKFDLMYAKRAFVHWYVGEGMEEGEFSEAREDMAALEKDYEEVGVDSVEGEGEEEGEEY
Tubulin (Sus scrofa), sequence (P02554 whole entry, looked up): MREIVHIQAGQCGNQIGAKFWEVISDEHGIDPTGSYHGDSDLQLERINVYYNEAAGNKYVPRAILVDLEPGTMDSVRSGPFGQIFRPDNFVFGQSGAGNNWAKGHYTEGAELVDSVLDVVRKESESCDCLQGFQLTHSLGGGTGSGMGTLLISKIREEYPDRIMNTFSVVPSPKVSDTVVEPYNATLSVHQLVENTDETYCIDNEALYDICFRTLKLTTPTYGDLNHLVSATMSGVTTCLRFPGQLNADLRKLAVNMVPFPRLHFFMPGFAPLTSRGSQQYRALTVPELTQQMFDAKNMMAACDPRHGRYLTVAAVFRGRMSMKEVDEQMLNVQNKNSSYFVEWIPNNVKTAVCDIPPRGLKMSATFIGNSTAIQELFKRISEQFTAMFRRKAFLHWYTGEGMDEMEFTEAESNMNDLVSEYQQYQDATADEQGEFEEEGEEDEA
NAD-dependent protein deacetylase sirtuin-1 (Homo sapiens), sequence (Q96EB6 whole entry): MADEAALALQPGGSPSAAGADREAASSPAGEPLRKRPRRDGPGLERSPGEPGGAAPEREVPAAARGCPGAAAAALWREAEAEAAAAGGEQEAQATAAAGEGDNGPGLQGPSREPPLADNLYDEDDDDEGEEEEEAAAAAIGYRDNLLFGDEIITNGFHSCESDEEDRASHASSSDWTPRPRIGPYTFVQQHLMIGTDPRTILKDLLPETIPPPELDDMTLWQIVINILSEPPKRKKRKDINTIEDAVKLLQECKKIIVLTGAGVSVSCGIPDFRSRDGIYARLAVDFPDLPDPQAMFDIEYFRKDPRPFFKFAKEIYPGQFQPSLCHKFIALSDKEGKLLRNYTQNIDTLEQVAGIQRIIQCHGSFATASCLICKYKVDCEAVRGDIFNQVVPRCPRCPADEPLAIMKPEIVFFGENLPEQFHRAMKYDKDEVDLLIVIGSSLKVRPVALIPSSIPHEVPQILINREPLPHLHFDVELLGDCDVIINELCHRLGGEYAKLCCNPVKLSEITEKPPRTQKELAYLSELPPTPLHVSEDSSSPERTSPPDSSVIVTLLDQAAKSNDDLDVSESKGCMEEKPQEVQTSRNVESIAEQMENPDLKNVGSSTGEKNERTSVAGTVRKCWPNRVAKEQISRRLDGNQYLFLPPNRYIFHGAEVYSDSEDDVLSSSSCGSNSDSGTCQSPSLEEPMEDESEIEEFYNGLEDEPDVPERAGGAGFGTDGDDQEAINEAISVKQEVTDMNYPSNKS
Protein arginine N-methyltransferase 1 (Homo sapiens), sequence (Q99873 whole entry, looked up): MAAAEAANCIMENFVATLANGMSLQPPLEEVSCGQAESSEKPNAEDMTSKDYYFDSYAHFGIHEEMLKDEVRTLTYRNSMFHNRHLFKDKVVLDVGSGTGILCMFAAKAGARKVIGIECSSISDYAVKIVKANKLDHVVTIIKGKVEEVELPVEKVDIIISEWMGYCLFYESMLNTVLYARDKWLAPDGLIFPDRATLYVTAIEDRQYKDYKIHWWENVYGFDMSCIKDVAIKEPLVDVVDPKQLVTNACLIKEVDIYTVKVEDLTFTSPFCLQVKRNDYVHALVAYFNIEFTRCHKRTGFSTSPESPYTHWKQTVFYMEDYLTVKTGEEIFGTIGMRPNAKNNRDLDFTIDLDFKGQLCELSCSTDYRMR
DNA topoisomerase 2-alpha (Homo sapiens), sequence (P11388 whole entry): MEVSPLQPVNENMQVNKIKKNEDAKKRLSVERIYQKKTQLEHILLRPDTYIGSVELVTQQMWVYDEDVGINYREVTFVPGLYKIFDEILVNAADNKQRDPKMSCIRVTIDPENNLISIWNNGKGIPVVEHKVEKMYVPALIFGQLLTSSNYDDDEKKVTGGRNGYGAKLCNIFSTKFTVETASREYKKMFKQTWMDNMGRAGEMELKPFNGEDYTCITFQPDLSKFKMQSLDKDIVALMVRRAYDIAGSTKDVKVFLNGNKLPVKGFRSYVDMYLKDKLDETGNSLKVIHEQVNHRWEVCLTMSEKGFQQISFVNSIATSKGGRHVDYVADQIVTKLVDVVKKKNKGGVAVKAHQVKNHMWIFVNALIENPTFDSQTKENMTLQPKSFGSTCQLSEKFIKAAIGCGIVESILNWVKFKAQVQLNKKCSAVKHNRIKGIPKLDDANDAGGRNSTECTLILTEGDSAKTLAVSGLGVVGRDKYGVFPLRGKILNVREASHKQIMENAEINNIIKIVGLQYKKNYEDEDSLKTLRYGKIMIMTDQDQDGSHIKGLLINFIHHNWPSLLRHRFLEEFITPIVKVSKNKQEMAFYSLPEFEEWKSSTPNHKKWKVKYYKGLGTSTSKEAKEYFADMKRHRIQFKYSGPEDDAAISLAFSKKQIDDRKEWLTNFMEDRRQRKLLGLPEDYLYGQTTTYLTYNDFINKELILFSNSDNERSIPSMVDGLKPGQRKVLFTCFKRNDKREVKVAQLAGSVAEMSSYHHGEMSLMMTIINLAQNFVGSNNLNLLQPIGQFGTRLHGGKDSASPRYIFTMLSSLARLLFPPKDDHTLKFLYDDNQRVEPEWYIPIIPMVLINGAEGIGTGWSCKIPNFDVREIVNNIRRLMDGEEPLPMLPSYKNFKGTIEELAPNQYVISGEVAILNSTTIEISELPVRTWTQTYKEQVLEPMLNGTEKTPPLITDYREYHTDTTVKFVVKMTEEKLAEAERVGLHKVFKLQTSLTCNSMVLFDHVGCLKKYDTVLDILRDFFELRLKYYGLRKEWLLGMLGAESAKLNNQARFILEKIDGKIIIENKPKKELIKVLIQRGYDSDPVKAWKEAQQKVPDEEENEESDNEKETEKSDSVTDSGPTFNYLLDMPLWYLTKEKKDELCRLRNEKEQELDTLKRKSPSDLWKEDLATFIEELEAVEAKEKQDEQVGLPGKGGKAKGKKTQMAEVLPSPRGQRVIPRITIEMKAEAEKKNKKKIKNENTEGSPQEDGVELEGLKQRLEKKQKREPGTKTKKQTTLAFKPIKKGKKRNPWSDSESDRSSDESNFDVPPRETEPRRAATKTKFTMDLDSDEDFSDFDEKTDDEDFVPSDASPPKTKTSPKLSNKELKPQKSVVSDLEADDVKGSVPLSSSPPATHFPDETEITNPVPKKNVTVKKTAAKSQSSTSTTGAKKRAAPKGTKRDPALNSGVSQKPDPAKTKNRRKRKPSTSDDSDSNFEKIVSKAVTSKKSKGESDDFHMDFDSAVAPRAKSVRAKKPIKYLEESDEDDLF

What is called pIC50 is −log10 of the IC50, conventionally taken in molar units. As a reminder, the inhibition is the drop in the measured response relative to a control, in per cent. The IC50 is the concentration needed to halve the response being measured. A low value points to greater potency in that assay. By solubility is commonly meant the dissolved amount per volume that the medium holds. Low values mean a poorly soluble substance, high ones a readily soluble substance. With `COc1ccc2c(c1)cc1n2CCN2C(=O)c3cc(F)ccc3N(C)C12` (centres undefined), the pIC50 in the data set on A549 is 3.80. Moreover, the inhibition result (in data set [1]; on Tubulin (Homo sapiens)) was “Active” each time. In [2], the inhibition entry is “inactive”. Moreover, the inhibition entry on Tubulin (Sus scrofa) is “Dose-dependent effect”; in data set [9], below 20%; in data set [10] it was below 20%; in data set [11], below 20%; in data set [12], below 20%; in data set [13] it was below 20%. Moreover, the inhibition in [14] and in data set [15] was below 20% throughout. Moreover, the 50% inhibitory concentration (IC50) on Tubulin was 26.3 µM. In addition, the Activity with HCT-116 [3] is listed as 32.52%; in the data set with HCT-116 [4], 52%; with HCT-116 [5] it was 35.49%; in the data set with HCT-116 [6] it was 14.85%; in data set [7], “Non-Toxic”. For the same compound, the concentration in solution in data set [8] (solubility) came to 1.5 µg/mL (≈ 4.27 µM).
